The target in experiment [1] is T1, Adrenergic receptor alpha-1 (Rattus norvegicus, UniProt P15823+P23944+P43140).
T1 sequence (P15823 whole entry): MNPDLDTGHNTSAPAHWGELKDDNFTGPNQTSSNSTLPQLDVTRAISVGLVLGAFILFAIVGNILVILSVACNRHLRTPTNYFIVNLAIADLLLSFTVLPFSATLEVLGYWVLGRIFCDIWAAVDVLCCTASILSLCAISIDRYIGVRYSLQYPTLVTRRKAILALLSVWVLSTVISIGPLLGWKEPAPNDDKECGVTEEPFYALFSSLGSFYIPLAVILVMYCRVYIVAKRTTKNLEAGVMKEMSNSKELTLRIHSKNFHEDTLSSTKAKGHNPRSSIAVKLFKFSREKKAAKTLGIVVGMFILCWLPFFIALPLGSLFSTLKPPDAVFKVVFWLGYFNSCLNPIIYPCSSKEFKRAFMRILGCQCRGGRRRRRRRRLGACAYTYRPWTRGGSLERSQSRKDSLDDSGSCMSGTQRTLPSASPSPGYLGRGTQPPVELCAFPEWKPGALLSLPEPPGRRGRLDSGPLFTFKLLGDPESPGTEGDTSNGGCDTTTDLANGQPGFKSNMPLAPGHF
T1 sequence (P23944 whole entry): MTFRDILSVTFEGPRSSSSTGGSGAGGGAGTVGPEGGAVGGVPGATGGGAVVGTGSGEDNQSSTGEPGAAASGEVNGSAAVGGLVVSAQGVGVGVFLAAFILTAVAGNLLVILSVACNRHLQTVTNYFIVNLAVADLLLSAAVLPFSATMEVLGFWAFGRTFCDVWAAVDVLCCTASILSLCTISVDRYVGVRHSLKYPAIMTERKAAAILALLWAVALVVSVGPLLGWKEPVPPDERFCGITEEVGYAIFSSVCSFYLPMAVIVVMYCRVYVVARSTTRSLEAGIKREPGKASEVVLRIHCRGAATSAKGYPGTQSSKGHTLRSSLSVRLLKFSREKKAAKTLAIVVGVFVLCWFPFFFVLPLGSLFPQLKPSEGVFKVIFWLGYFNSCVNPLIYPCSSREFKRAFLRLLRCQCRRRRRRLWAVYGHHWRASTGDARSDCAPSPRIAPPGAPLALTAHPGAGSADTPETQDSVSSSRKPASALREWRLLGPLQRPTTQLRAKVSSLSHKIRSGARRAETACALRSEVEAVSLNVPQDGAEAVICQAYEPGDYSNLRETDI
T1 sequence (P43140 whole entry): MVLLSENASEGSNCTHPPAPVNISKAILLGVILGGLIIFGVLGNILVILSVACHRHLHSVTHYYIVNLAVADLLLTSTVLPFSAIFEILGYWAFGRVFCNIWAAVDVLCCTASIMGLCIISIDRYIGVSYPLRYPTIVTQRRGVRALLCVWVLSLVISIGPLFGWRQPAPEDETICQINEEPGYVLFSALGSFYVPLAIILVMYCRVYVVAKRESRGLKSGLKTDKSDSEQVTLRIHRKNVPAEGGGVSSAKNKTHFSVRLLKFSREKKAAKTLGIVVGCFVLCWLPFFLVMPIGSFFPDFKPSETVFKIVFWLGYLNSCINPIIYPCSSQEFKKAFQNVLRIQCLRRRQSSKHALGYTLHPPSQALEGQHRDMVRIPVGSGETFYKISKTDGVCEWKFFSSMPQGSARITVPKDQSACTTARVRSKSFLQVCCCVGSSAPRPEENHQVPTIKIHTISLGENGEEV
The experiment can be described thus: Inhibitory activity against Alpha-1 adrenergic receptor by 3H ligand binding experiments. Type of experiment: protein assay. The procedure, abridged: (§1)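 Competition binding on rat brain synaptic membranes at 10 mg wet tissue per assay, with compounds at 0.01–1000 μM. Radioligand and tissue: S1, [3H]serotonin, frontal cortex; S2, [3H]spiperone, frontal cortex; α1, [3H]WB-4101, whole brain; α2, [3H]clonidine, whole brain. Assays ended by rapid filtration and scintillation counting. IC50 was derived by probit analysis.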

In experiment [2] the target is Serotonin 1 (5-HT1) receptor (Rattus norvegicus, UniProt P28564+P30940+P19327+P28565). The experiment is described as follows: Inhibitory activity against 5-hydroxytryptamine 1 receptor by 3H ligand binding experiments. Type of experiment: protein assay. Put shortly:
as §1

For experiment [3], the system named is Canis familiaris. The experiment is described as follows: Compound was tested for anti-apomorphine effect in 2 dogs and the vomiting frequency expressed at a dose of 1.0 mg/kg perorally. It counts as functional, Canis lupus familiaris. The conditions noted are these: route oral. The procedure, abridged: (§2)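 Dogs received oral test article, then were challenged with apomorphine, and vomiting frequency was counted; saline controls were run. ED50 with 95% confidence limits was derived by probit analysis. Significance versus control was tested by Student's t test.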

Experiment [4] is filed under the species Canis familiaris. The experiment can be described thus: Effective dose required to inhibit 50% of apomorphine effect. Type of experiment: functional. The conditions noted are these: Canis lupus familiaris. Put shortly:
as §2

For experiment [5], the system named is Rattus norvegicus. The experiment is described as follows: Gastric emptying of phenol red semisolid meal in rats at dose of 2.0 mg/kg, administered perorally. It counts as functional. The conditions noted are these: route oral.
Experiment [6] concerns Canis familiaris. The experiment is described as follows: Compound was tested for anti-apomorphine effect in 3 dogs and the vomiting frequency expressed at a dose of 2.0 mg/kg perorally. It counts as functional, Canis lupus familiaris. The conditions noted are these: route oral. The procedure, abridged:
as §2

Experiment [7] relates to Canis familiaris. The experiment can be described thus: Compound was tested for anti-apomorphine effect in 3 dogs and the vomiting frequency expressed at a dose of 0.5 mg/kg perorally. It counts as functional, Canis lupus familiaris. To be noted: route oral. The procedure, abridged:
as §2

For experiment [8], the system named is Canis familiaris. The experiment can be described thus: Compound was tested for anti-apomorphine effect in 3 dogs and the vomiting frequency expressed at a dose of 0.2 mg/kg perorally. It counts as functional, Canis lupus familiaris. The conditions noted are these: route oral. The procedure, abridged:
as §2

The subject of experiment [9] is Canis familiaris. The experiment is described as follows: Compound was tested for anti-apomorphine effect in 3 dogs and the vomiting frequency expressed at a dose of 1.0 mg/kg perorally. Type of experiment: functional, Canis lupus familiaris. To be noted: route oral. The procedure, abridged:
as §2

For experiment [10], the species on record is Canis familiaris. The experiment can be described thus: Effective dose required to inhibit 50% of apomorphine effect(95% confidence limits). Type of experiment: functional. The conditions noted are these: Canis lupus familiaris. The procedure, abridged: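 Dogs were given the test drug orally, with saline controls, and then challenged with apomorphine. Vomiting frequency was counted in groups of 2–8 dogs per dose. ED50 and its 95% confidence limits were obtained by probit analysis. Significance against controls used Student's t test.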

Experiment [11] addresses T2, Adrenergic receptor alpha-2 (Rattus norvegicus, UniProt P22086+P19328+P22909).
T2 sequence (P22086 whole entry): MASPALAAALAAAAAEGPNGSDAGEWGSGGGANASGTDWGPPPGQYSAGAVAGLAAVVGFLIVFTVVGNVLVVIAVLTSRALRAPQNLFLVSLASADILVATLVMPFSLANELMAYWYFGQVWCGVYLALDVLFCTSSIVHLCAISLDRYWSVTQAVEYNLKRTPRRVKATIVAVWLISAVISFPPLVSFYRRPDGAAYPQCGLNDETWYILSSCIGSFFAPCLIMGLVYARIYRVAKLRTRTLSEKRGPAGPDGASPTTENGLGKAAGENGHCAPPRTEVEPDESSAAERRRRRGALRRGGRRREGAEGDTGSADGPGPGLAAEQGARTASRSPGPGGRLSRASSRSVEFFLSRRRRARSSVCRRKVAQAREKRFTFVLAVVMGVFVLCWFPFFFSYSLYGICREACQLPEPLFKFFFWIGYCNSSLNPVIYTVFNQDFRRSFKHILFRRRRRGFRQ
T2 sequence (P19328 whole entry): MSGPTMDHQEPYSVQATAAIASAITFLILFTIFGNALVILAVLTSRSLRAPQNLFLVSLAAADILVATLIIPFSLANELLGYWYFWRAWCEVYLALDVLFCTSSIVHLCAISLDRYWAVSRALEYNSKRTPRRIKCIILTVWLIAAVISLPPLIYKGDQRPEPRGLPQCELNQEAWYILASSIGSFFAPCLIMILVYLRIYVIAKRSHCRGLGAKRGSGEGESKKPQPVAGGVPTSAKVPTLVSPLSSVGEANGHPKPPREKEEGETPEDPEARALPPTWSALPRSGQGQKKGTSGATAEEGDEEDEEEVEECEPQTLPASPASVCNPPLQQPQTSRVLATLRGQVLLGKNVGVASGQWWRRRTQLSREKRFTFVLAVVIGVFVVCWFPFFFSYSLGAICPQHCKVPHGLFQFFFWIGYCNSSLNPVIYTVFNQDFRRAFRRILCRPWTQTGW
T2 sequence (P22909 whole entry): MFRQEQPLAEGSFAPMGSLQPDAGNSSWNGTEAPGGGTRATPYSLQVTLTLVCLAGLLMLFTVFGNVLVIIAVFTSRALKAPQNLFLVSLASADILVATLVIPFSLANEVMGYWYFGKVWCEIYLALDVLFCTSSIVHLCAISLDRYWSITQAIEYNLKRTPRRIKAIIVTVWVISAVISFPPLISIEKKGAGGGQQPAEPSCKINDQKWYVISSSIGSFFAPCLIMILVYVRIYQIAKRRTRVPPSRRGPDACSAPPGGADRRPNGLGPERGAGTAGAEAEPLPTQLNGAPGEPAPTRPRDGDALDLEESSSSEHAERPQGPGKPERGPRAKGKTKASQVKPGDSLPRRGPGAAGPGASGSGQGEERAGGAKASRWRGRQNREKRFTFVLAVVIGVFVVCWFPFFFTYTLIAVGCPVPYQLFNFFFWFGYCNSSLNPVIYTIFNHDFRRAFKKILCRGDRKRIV
The experiment can be described thus: Inhibitory activity against alpha-2 adrenergic receptor by 3H ligand binding experiments. It counts as protein assay.

In experiment [12] the test system is Canis familiaris. The experiment can be described thus: Compound was tested for anti-apomorphine effect in 8 dogs and the vomiting frequency expressed at a dose of 1.0 mg/kg perorally. Type of experiment: functional, Canis lupus familiaris. To be noted: route oral. The procedure, abridged:
as §2

Experiment [13] concerns the target D(2) dopamine receptor (Rattus norvegicus, UniProt P61169). The experiment is described as follows: Inhibitory activity against dopamine receptor D2 by 3H ligand binding experiments. Put shortly: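 Competition binding used rat striatal synaptic membranes (10 mg wet tissue per assay) with [3H]spiperone. Test compounds spanned 0.01–1000 μM. Assays were started by adding tissue and stopped by rapid glass-fibre filtration with ice-cold buffer washes. Filters were solubilised and radioactivity counted.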

Experiment [14] has as its target Serotonin 2 (5-HT2) receptor (Rattus norvegicus, UniProt P30994+P08909+P14842). The experiment can be described thus: Inhibitory activity against 5-hydroxytryptamine 2 receptor by 3H ligand binding experiments. It counts as protein assay.
The subject of experiment [15] is Canis familiaris. The experiment can be described thus: Compound was tested for anti-apomorphine effect in 8 dogs and the vomiting frequency expressed at a dose of 10.0 mg/kg perorally. To be noted: route oral. Type of experiment: functional, Canis lupus familiaris. Put shortly:
as §2

D(2) dopamine receptor, sequence (P61169 whole entry): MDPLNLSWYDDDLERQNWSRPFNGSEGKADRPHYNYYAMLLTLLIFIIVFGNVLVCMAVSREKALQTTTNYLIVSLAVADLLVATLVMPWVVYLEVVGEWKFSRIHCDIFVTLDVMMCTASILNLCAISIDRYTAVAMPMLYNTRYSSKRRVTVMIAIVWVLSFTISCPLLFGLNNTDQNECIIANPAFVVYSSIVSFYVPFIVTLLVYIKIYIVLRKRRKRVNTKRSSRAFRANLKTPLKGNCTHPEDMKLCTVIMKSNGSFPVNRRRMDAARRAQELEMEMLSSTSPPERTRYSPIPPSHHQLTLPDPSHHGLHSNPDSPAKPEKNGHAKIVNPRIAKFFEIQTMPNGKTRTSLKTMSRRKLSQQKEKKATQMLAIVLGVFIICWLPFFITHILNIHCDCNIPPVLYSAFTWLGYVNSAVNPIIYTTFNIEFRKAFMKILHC

Regarding `COc1cc(N)c(Cl)cc1C(=O)NC1CCN(CCCOc2ccc(F)cc2)CC1OC` (configuration not stated) [CISAPRIDE], the IC50 (commonly the midpoint of a concentration-inhibition curve) is 0.11 µM in experiment [1] and 4.47 µM in [2]. Also, the Vomiting frequency in experiment [3] is listed as 6. Further, the ED50 (in general, the dose that gives a 50% effect, or the effect in half of the subjects) in experiment [4] is more than 1 mg/kg. Also, in experiment [5], the GE worked out at 47%.
Turning to `CCN(CC)CCNC(=O)c1cc(Cl)c(N)cc1OC` [METOCLOPRAMIDE], the Vomiting frequency in experiment [6] stood at 0.3; in experiment [7], 4; in [8] it was 7.7; in experiment [9], 1.3. For the same compound, the IC50 turned out to be 32.8 µM in [1], 7.8 µM in experiment [2] and 7.7 µM in experiment [11]. In addition, in experiment [10], it took a dose of 0.45 mg/kg to reach the 50% effect level (ED50). Moreover, the GE in experiment [5] is recorded as 21%.
As for `CCOc1cc(N)c(Cl)cc1C(=O)NCC1CN(Cc2ccc(F)cc2)CCO1.O=C(O)CC(O)(CC(=O)O)C(=O)O` (configuration not stated) [MOSAPRIDE CITRATE], the results for the Vomiting frequency in experiment [12] and in experiment [15] were 6.4 and 6.3, respectively. The half-inhibitory concentration (IC50) in experiment [1] was more than 100 µM; in experiment [13] it was more than 100 µM; in [2] it was more than 100 µM; in experiment [14], more than 100 µM; in experiment [11] it was more than 10 µM. The compound also had an ED50 in experiment [4] of more than 10 mg/kg.

(Values after ChEMBL document CHEMBL1125819, “Novel benzamides as selective and potent gastrokinetic agents. 2. Synthesis and structure-activity relationships of 4-amino-5-chloro-2-ethoxy-N-[[4-(4-fluorobenzyl)-2- morpholinyl]methyl] benzamide citrate (AS-4370) and related compounds” (J Med Chem, 1991).)
